Measured values from ChEMBL document CHEMBL4706538, “Novel pleuromutilin derivatives with substituted 6-methylpyrimidine: Design, synthesis and antibacterial evaluation” (2020).
Converted amounts (≈) assume the structure as drawn.

Tests used:
Type in all cases: functional
Settings in all cases: time 18-24 hrs
[1] = system: Staphylococcus aureus; assay: Antibacterial activity against Staphylococcus aureus BNCC 337371 measured after 18 to 24 hrs by microtiter dilution method
In short: (§1)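 Compounds were taken up in 25% DMSO at 64 μg/mL and serially diluted two-fold in water (11 dilutions). Log-phase bacteria grown in MHB were diluted to 10^5-10^6 CFU/mL and mixed 1:1 with the dilutions. Plates were incubated at 37 °C for 18-24 h. MIC was the lowest concentration giving no growth by OD492, averaged over three independent experiments.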

[2] = system: Staphylococcus epidermidis; assay: Antibacterial activity against Staphylococcus epidermidis ATCC 51625 measured after 18 to 24 hrs by microtiter dilution method; in short: as §1
[3] = system: Streptococcus agalactiae; assay: Antibacterial activity against Streptococcus agalactiae measured after 18 to 24 hrs by microtiter dilution method; in short: as §1
[4] = system: Streptococcus dysgalactiae; assay: Antibacterial activity against Streptococcus dysgalactiae measured after 18 to 24 hrs by microtiter dilution method; in short: as §1
[5] = system: Staphylococcus aureus; assay: Antibacterial activity against Staphylococcus aureus ATCC 25923 measured after 18 to 24 hrs by microtiter dilution method; in short: as §1
[6] = system: Pasteurella multocida; assay: Antibacterial activity against Pasteurella multocida CVCC 1659 measured after 18 to 24 hrs by microtiter dilution method; in short: as §1
[7] = system: Enterococcus faecalis; assay: Antibacterial activity against Enterococcus faecalis measured after 18 to 24 hrs by microtiter dilution method; in short: as §1
[8] = system: Escherichia coli; assay: Antibacterial activity against Escherichia coli CICC 10389 measured after 18 to 24 hrs by microtiter dilution method; in short: as §1

Structure (SMILES)	MIC [1]	MIC [2]	MIC [3]	MIC [4]	MIC [5]	MIC [6]	MIC [7]	MIC [8]
C=C[C@]1(C)C[C@@H](OC(=O)CSc2nc(C)cc(OCCCC)n2)[C@@]2(C)[C@H](C)CC[C@]3(CCC(=O)[C@H]32)[C@@H](C)[C@@H]1O	3.58 µM (≈ 2 µg/mL)	1.79 µM (≈ 1 µg/mL)	0.9 µM (≈ 0.503 µg/mL)	0.45 µM (≈ 0.251 µg/mL)	1.79 µM (≈ 1 µg/mL)	> 57.3 µM	57.3 µM (≈ 32 µg/mL)	> 57.3 µM
C=C[C@]1(C)C[C@@H](OC(=O)CSc2nc(C)cc(N3CCNCC3)n2)[C@@]2(C)[C@H](C)CC[C@]3(CCC(=O)[C@H]32)[C@@H](C)[C@@H]1O	0.11 µM (≈ 0.0628 µg/mL)	0.22 µM (≈ 0.126 µg/mL)	0.11 µM (≈ 0.0628 µg/mL)	0.05 µM (≈ 0.0285 µg/mL)	0.11 µM (≈ 0.0628 µg/mL)	28.1 µM (≈ 16 µg/mL)	14 µM (≈ 8.01 µg/mL)	> 56.1 µM
C=C[C@]1(C)C[C@@H](OC(=O)CSc2nc(C)cc(N(CC)CC)n2)[C@@]2(C)[C@H](C)CC[C@]3(CCC(=O)[C@H]32)[C@@H](C)[C@@H]1O	0.45 µM (≈ 0.251 µg/mL)	0.45 µM (≈ 0.251 µg/mL)	0.11 µM (≈ 0.0614 µg/mL)	0.22 µM (≈ 0.123 µg/mL)	0.22 µM (≈ 0.123 µg/mL)	57.4 µM (≈ 32 µg/mL)	28.7 µM (≈ 16 µg/mL)	> 57.4 µM
C=C[C@]1(C)C[C@@H](OC(=O)CSc2nc(C)cc(N3CCC(CCO)CC3)n2)[C@@]2(C)[C@H](C)CC[C@]3(CCC(=O)[C@H]32)[C@@H](C)[C@@H]1O	0.2 µM (≈ 0.123 µg/mL)	0.2 µM (≈ 0.123 µg/mL)	0.05 µM (≈ 0.0307 µg/mL)	0.05 µM (≈ 0.0307 µg/mL)	0.1 µM (≈ 0.0614 µg/mL)	52.2 µM (≈ 32 µg/mL)	26.1 µM (≈ 16 µg/mL)	> 52.2 µM
C=C[C@]1(C)C[C@@H](OC(=O)CSc2nc(C)cc(N3CCN(CCO)CC3)n2)[C@@]2(C)[C@H](C)CC[C@]3(CCC(=O)[C@H]32)[C@@H](C)[C@@H]1O	0.41 µM (≈ 0.252 µg/mL)	0.2 µM (≈ 0.123 µg/mL)	0.1 µM (≈ 0.0615 µg/mL)	0.1 µM (≈ 0.0615 µg/mL)	0.1 µM (≈ 0.0615 µg/mL)	26 µM (≈ 16 µg/mL)	26 µM (≈ 16 µg/mL)	> 52.1 µM
C=C[C@]1(C)C[C@@H](OC(=O)CSc2nc(C)cc(N3CCN(C)CC3)n2)[C@@]2(C)[C@H](C)CC[C@]3(CCC(=O)[C@H]32)[C@@H](C)[C@@H]1O	0.43 µM (≈ 0.251 µg/mL)	0.43 µM (≈ 0.251 µg/mL)	0.11 µM (≈ 0.0643 µg/mL)	0.43 µM (≈ 0.251 µg/mL)	0.43 µM (≈ 0.251 µg/mL)	54.8 µM (≈ 32 µg/mL)	54.8 µM (≈ 32 µg/mL)	> 54.8 µM
C=C[C@]1(C)C[C@@H](OC(=O)CSc2nc(C)cc(OCC)n2)[C@@]2(C)[C@H](C)CC[C@]3(CCC(=O)[C@H]32)[C@@H](C)[C@@H]1O	0.12 µM (≈ 0.0637 µg/mL)	0.24 µM (≈ 0.127 µg/mL)	0.24 µM (≈ 0.127 µg/mL)	0.12 µM (≈ 0.0637 µg/mL)	0.12 µM (≈ 0.0637 µg/mL)	> 60.4 µM	15.1 µM (≈ 8.01 µg/mL)	> 60.4 µM
C=C[C@]1(C)C[C@@H](OC(=O)CSc2nc(C)cc(OC)n2)[C@@]2(C)[C@H](C)CC[C@]3(CCC(=O)[C@H]32)[C@@H](C)[C@@H]1O	0.24 µM (≈ 0.124 µg/mL)	0.24 µM (≈ 0.124 µg/mL)	0.24 µM (≈ 0.124 µg/mL)	0.12 µM (≈ 0.062 µg/mL)	0.24 µM (≈ 0.124 µg/mL)	62 µM (≈ 32 µg/mL)	31 µM (≈ 16 µg/mL)	> 62 µM
C=C[C@]1(C)C[C@@H](OC(=O)CSc2nc(C)cc(N3CC[C@@H](O)C3)n2)[C@@]2(C)[C@H](C)CC[C@]3(CCC(=O)[C@H]32)[C@@H](C)[C@@H]1O	0.22 µM (≈ 0.126 µg/mL)	0.11 µM (≈ 0.0629 µg/mL)	0.11 µM (≈ 0.0629 µg/mL)	0.22 µM (≈ 0.126 µg/mL)	0.11 µM (≈ 0.0629 µg/mL)	14 µM (≈ 8 µg/mL)	28 µM (≈ 16 µg/mL)	> 56 µM
C=C[C@]1(C)C[C@@H](OC(=O)CSc2nc(C)cc(N3CCC[C@@H](O)C3)n2)[C@@]2(C)[C@H](C)CC[C@]3(CCC(=O)[C@H]32)[C@@H](C)[C@@H]1O	0.21 µM (≈ 0.123 µg/mL)	0.21 µM (≈ 0.123 µg/mL)	0.05 µM (≈ 0.0293 µg/mL)	0.11 µM (≈ 0.0644 µg/mL)	0.21 µM (≈ 0.123 µg/mL)	27.3 µM (≈ 16 µg/mL)	27.3 µM (≈ 16 µg/mL)	> 54.7 µM
C=C[C@]1(C)C[C@@H](OC(=O)CSc2nc(C)cc(OCCN)n2)[C@@]2(C)[C@H](C)CC[C@]3(CCC(=O)[C@H]32)[C@@H](C)[C@@H]1O	0.92 µM (≈ 0.502 µg/mL)	0.92 µM (≈ 0.502 µg/mL)	0.46 µM (≈ 0.251 µg/mL)	0.23 µM (≈ 0.126 µg/mL)	0.92 µM (≈ 0.502 µg/mL)	> 58.7 µM	58.7 µM (≈ 32 µg/mL)	> 58.7 µM
C=C[C@]1(C)C[C@@H](OC(=O)CSc2nc(C)cc(N(C)C)n2)[C@@]2(C)[C@H](C)CC[C@]3(CCC(=O)[C@H]32)[C@@H](C)[C@@H]1O	0.24 µM (≈ 0.127 µg/mL)	0.24 µM (≈ 0.127 µg/mL)	0.12 µM (≈ 0.0636 µg/mL)	0.12 µM (≈ 0.0636 µg/mL)	0.12 µM (≈ 0.0636 µg/mL)	30.2 µM (≈ 16 µg/mL)	15.1 µM (≈ 8 µg/mL)	> 60.5 µM
C=C[C@]1(C)C[C@@H](OC(=O)CSc2nc(C)cc(N3CCC[C@H](CO)C3)n2)[C@@]2(C)[C@H](C)CC[C@]3(CCC(=O)[C@H]32)[C@@H](C)[C@@H]1O	0.21 µM (≈ 0.126 µg/mL)	0.21 µM (≈ 0.126 µg/mL)	0.05 µM (≈ 0.03 µg/mL)	0.05 µM (≈ 0.03 µg/mL)	0.1 µM (≈ 0.06 µg/mL)	26.7 µM (≈ 16 µg/mL)	26.7 µM (≈ 16 µg/mL)	> 53.5 µM
C=C[C@]1(C)C[C@@H](OC(=O)CSc2nc(C)cc(N3CCC(CO)CC3)n2)[C@@]2(C)[C@H](C)CC[C@]3(CCC(=O)[C@H]32)[C@@H](C)[C@@H]1O	0.84 µM (≈ 0.504 µg/mL)	0.42 µM (≈ 0.252 µg/mL)	0.84 µM (≈ 0.504 µg/mL)	0.42 µM (≈ 0.252 µg/mL)	0.21 µM (≈ 0.126 µg/mL)	53.5 µM (≈ 32.1 µg/mL)	53.5 µM (≈ 32.1 µg/mL)	> 53.5 µM
C=C[C@]1(C)C[C@@H](OC(=O)CSc2nc(C)cc(O)n2)[C@@]2(C)[C@H](C)CC[C@]3(CCC(=O)[C@H]32)[C@@H](C)[C@@H]1O	0.25 µM (≈ 0.126 µg/mL)	0.25 µM (≈ 0.126 µg/mL)	0.12 µM (≈ 0.0603 µg/mL)	0.12 µM (≈ 0.0603 µg/mL)	0.25 µM (≈ 0.126 µg/mL)	7.95 µM (≈ 4 µg/mL)	16 µM (≈ 8.02 µg/mL)	> 63.8 µM
C=C[C@]1(C)C[C@@H](OC(=O)CSc2nc(C)cc(N3CCC(O)CC3)n2)[C@@]2(C)[C@H](C)CC[C@]3(CCC(=O)[C@H]32)[C@@H](C)[C@@H]1O	0.21 µM (≈ 0.123 µg/mL)	0.21 µM (≈ 0.123 µg/mL)	0.11 µM (≈ 0.0644 µg/mL)	0.11 µM (≈ 0.0644 µg/mL)	0.21 µM (≈ 0.123 µg/mL)	27.3 µM (≈ 16 µg/mL)	13.7 µM (≈ 8.01 µg/mL)	> 54.7 µM
C=C[C@]1(C)C[C@@H](OC(=O)CSc2nc(C)cc(OC(C)C)n2)[C@@]2(C)[C@H](C)CC[C@]3(CCC(=O)[C@H]32)[C@@H](C)[C@@H]1O	0.23 µM (≈ 0.125 µg/mL)	0.46 µM (≈ 0.251 µg/mL)	0.23 µM (≈ 0.125 µg/mL)	0.92 µM (≈ 0.501 µg/mL)	0.46 µM (≈ 0.251 µg/mL)	> 58.8 µM	58.8 µM (≈ 32 µg/mL)	> 58.8 µM
C=C[C@]1(C)C[C@@H](OC(=O)CS[C@@H]2C[C@H]3CC[C@@H](C2)N3C)[C@@]2(C)[C@H](C)CC[C@]3(CCC(=O)[C@H]32)[C@@H](C)[C@@H]1O	0.12 µM (≈ 0.0621 µg/mL)	0.12 µM (≈ 0.0621 µg/mL)	0.06 µM (≈ 0.0311 µg/mL)	0.06 µM (≈ 0.0311 µg/mL)	0.24 µM (≈ 0.124 µg/mL)	0.97 µM (≈ 0.502 µg/mL)	15.4 µM (≈ 8 µg/mL)	30.9 µM (≈ 16 µg/mL)
